Measurements published in ChEMBL document CHEMBL3414539, “Quantum chemistry calculation-aided structural optimization of combretastatin A-4-like tubulin polymerization inhibitors: improved stability and biological activity” (J Med Chem, 2015).

Key:
[1] = Stability assessed as cis-trans isomerization equilibrium by mesuring remaining compound level at 1.5 x 10^-2 M exposed to UV-visible light irradiation after 1.5 hrs by LC-HRMS method; type: physicochemical; settings: read-out: Stability
[2] = Stability assessed as cis-trans isomerization equilibrium by mesuring remaining compound level at 1.5 x 10^-2 M exposed to UV-visible light irradiation after 22 hrs by LC-HRMS method; type: physicochemical; settings: read-out: Stability
[3] = Stability assessed as cis-trans isomerization equilibrium at 1.5 x 10^-2 M under natural light conditions after 7 days by LC-HRMS method; type: physicochemical; settings: 168 h, 15000 µM
HT-29 [4] = experiment: Growth inhibition of human HT-29 cells by MTT assay; type: functional, cell-based
Procedure, shortened: (§1)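 MTT assay in SKOV3 ovarian and HT-29 colon carcinoma cells, absorbance read at 570 nm. Triplicate wells in at least three independent assays; average IC50 reported.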

SK-OV-3 = experiment: Growth inhibition of human SKOV3 cells by MTT assay; type: functional, cell-based; procedure, shortened: as §1
Tubulin = Tubulin (Bos taurus, UniProt Q6B856+Q862L2+Q862F3); experiment: Inhibition of bovine brain tubulin polymerization incubated for 60 mins by microplate reader based turbidimetry
HT-29 [5] = experiment: Antitumor activity against human HT-29 cells xenografted in BALB/c mouse assessed as reduction in tumor volume at 50 and 150 mg/kg, ip administered once daily and measured on day 18; type: functional, organism-based; set-up: dose 150 mg/kg
Procedure, shortened: (§2)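 Female BALB/c nude mice (18–20 g) bearing HT-29 xenografts of around 100 mm³, randomized into six animals/treatment and twelve controls. Drug or vehicle given ip once a day for 18 days. Tumor volume and body weight recorded on d0 and d18. T/C (%) derived from relative tumor volume (Vt/Vo). Body weight change given as mean in g.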

HT-29 [6] = experiment: Antitumor activity against human HT-29 cells xenografted in BALB/c mouse assessed as reduction in tumor volume at 150 mg/kg, ip administered once daily for 18 days; type: functional; settings: route intraperitoneal; procedure, shortened: as §2
HT-29 [7] = experiment: Antitumor activity against human HT-29 cells xenografted in BALB/c mouse assessed as reduction in tumor volume at 50 mg/kg, ip administered once daily for 18 days; type: functional; settings: route intraperitoneal; procedure, shortened: as §2
Mus musculus [8] = experiment: Toxicity in human HT-29 cells xenografted BALB/c mouse assessed as change in body weight at 150 mg/kg, ip administered once daily for 18 days (reference value: 2.5 g); type: organism-based; set-up: dose 150 mg/kg, route intraperitoneal; settings: in vivo, 432 h; procedure, shortened: as §2
Mus musculus [9] = experiment: Toxicity in human HT-29 cells xenografted BALB/c mouse assessed as change in body weight at 50 mg/kg, ip administered once daily for 18 days (reference value: 2.5 g); type: organism-based; set-up: dose 50 mg/kg, route intraperitoneal; settings: in vivo, 432 h

Row | Structure (SMILES) | remaining at 1.5 h, 15000 µM [1] | IC50 (HT-29 [4]) | IC50 (SK-OV-3) | IC50 (Tubulin) | also measured
1 | COc1ccc2c(c1)CC[C@H](O)/C2=C/c1cc(OC)c(OC)c(OC)c1 | 98.9% | 1 nM | 1 nM | 410 nM | remaining at 22 h, 15000 µM [2]: 90.2%; Stability [3]: Stable; inhibition (HT-29 [5]): Dose-dependent effect; T/C (HT-29 [6]): 37%; T/C (HT-29 [7]): 61%; Activity (Mus musculus [8]): 1.8 g; Activity (Mus musculus [9]): 2.3 g
2 | COc1ccc(/C=C\c2cc(OC)c(OC)c(OC)c2)cc1O [COMBRETASTATIN A4] | 99.1% | 1 nM | 1 nM | – | remaining at 22 h, 15000 µM [2]: 84%; Stability [3]: Stable; T/C (HT-29 [7]): 52%; Activity (Mus musculus [9]): 1.7 g
3 | COc1ccc2c(c1)CC[C@@H](O)/C2=C/c1cc(OC)c(OC)c(OC)c1 | 99.2% | 900 nM | 2020 nM | > 10000 nM | remaining at 22 h, 15000 µM [2]: 92%; Stability [3]: Stable
4 | COc1ccc(/C=C2\c3cc(OC)c(OC)c(OC)c3CC[C@H]2O)cc1C(N)=O | – | 550 nM | 1920 nM | – | –
5 | COc1ccc(/C=C2\c3cc(OC)c(OC)c(OC)c3CC[C@H]2O)cc1[N+](=O)[O-] | – | > 10000 nM | > 10000 nM | – | –
6 | COc1ccc(/C=C2\c3cc(OC)c(OC)c(OC)c3CC[C@H]2O)cc1N | – | 910 nM | 1870 nM | – | –
7 | COc1ccc(/C=C2\c3cc(OC)c(OC)c(OC)c3CC[C@@H]2O)cc1[N+](=O)[O-] | – | 1590 nM | 4640 nM | – | –
8 | COc1ccc(/C=C2\c3cc(OC)c(OC)c(OC)c3CC[C@@H]2O)cc1N | – | 160 nM | 740 nM | – | –
9 | COc1ccc(/C=C2\c3cc(OC)c(OC)c(OC)c3CC[C@@H]2O)cc1C#N | – | 5 nM | 20 nM | – | –
10 | COc1ccc(/C=C2\c3cc(OC)c(OC)c(OC)c3CC[C@H]2O)cc1 | 99.1% | 2600 nM | 3780 nM | > 10000 nM | remaining at 22 h, 15000 µM [2]: 93%; Stability [3]: Stable
11 | COc1ccc(/C=C2\c3cc(OC)c(OC)c(OC)c3CC[C@@H]2O)cc1O | – | 260 nM | 1060 nM | – | –
12 | COc1ccc(/C=C2\c3cc(OC)c(OC)c(OC)c3CC[C@H]2O)cc1O | – | 790 nM | 1590 nM | – | –
13 | COc1ccc(/C=C2\c3cc(OC)c(OC)c(OC)c3CC[C@@H]2O)cc1F | – | 3 nM | 1 nM | 5700 nM | –
14 | COc1ccc2c(c1)CCC(=O)/C2=C/c1cc(OC)c(OC)c(OC)c1 | 52.8% | 130 nM | 2 nM | 3930 nM | –
15 | COc1ccc(/C=C2\c3cc(OC)c(OC)c(OC)c3CC[C@@H]2O)cc1C(N)=O | – | 550 nM | 1440 nM | – | –
16 | COc1ccc(/C=C2\c3cc(OC)c(OC)c(OC)c3CC[C@H]2O)cc1F | – | 220 nM | 720 nM | – | –
17 | COc1ccc(/C=C2\c3cc(OC)c(OC)c(OC)c3CC[C@H]2O)cc1C#N | – | 200 nM | 600 nM | – | –
18 | COc1ccc(/C=C2\c3cc(OC)c(OC)c(OC)c3CC[C@H]2O)cc1C | – | 3970 nM | 1340 nM | – | –
19 | COc1ccc(/C=C2\c3cc(OC)c(OC)c(OC)c3CC[C@@H]2O)cc1 | 99.4% | 2460 nM | 7030 nM | > 10000 nM | remaining at 22 h, 15000 µM [2]: 92.6%; Stability [3]: Stable
20 | COc1ccc(/C=C2\c3cc(OC)c(OC)c(OC)c3CC[C@@H]2O)cc1C | – | 2560 nM | 730 nM | – | –
